Key:
[1] = molecular target: 5-hydroxytryptamine receptor 2A (Homo sapiens, UniProt P28223); experiment: Displacement of [3H]ketanserin from human 5HT2A receptor expressed in HEK293 cell membranes
Procedure, shortened: (§1)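 Homogenates from HEK 293 cells transiently transfected (calcium phosphate) with the human receptor gene in pcDNA3.1. [³H]SCH23390 at 0.3–0.7 nM (D1) or 0.4–0.5 nM (D5); [³H]ketanserin at 0.3–0.5 nM (5-HT2A). Competition curves fitted by non-linear regression, EC50 converted to Ki via Cheng–Prusoff.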

[2] = Displacement of [3H]prazosin from porcine cerebral cortex alpha1 adrenoceptor; assay type: tissue-based, Sus scrofa
Homo sapiens [3] = species on record: Homo sapiens; experiment: Selectivity index, ratio of Ki for human dopamine D2 long receptor to Ki for human dopamine D3 receptor
Procedure, shortened: (§2)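 Ratio of Ki at D2long or D2short to Ki at D3, with both Ki values from [³H]spiperone competition on CHO membranes stably expressing the human receptors.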

Homo sapiens [4] = species on record: Homo sapiens; experiment: Selectivity index, ratio of Ki for human dopamine D2 short receptor to Ki for human dopamine D3 receptor; procedure, shortened: as §2
D(1A) dopamine receptor = D(1A) dopamine receptor (Homo sapiens, UniProt P21728); experiment: Displacement of [3H]SCH23390 from human dopamine D1 receptor expressed in HEK293 cell membranes; procedure, shortened: as §1
D(1B) dopamine receptor = D(1B) dopamine receptor (Homo sapiens, UniProt P21918); experiment: Displacement of [3H]SCH23390 from human dopamine D5 receptor expressed in HEK293 cell membranes; procedure, shortened: as §1
D(2) dopamine receptor [5] = molecular target: T1, D(2) dopamine receptor (Homo sapiens, UniProt P14416); experiment: Displacement of [3H]spiperone from human dopamine D2 long receptor expressed in CHO cell membranes
Procedure, shortened: (§3)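 Membranes of CHO cells stably expressing each human receptor; [³H]spiperone final 0.1–0.2 nM (D2long), 0.2 nM (D2short), 0.2–0.4 nM (D3), 0.15–0.35 nM (D4.4), set by K_D. Protein per well 4–6, 1–4, 1–6 and 5–6 µg respectively. EC50 from competition curves by non-linear regression, converted to Ki with Cheng–Prusoff; Ki mean of 3–7 independent experiments in triplicate.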

D(2) dopamine receptor [6] = molecular target: T1, D(2) dopamine receptor; experiment: Displacement of [3H]spiperone from human dopamine D2 short receptor expressed in CHO cell membranes; procedure, shortened: as §3
D(3) dopamine receptor [7] = molecular target: T2, D(3) dopamine receptor (Homo sapiens, UniProt P35462); experiment: Displacement of [3H]spiperone from human dopamine D3 receptor expressed in CHO cell membranes; procedure, shortened: as §3
D(4) dopamine receptor = molecular target: T3, D(4) dopamine receptor (Homo sapiens, UniProt P21917); experiment: Displacement of [3H]spiperone from human dopamine D4.4 receptor expressed in CHO cell membranes; procedure, shortened: as §3
T3 sequence (P21917 whole entry): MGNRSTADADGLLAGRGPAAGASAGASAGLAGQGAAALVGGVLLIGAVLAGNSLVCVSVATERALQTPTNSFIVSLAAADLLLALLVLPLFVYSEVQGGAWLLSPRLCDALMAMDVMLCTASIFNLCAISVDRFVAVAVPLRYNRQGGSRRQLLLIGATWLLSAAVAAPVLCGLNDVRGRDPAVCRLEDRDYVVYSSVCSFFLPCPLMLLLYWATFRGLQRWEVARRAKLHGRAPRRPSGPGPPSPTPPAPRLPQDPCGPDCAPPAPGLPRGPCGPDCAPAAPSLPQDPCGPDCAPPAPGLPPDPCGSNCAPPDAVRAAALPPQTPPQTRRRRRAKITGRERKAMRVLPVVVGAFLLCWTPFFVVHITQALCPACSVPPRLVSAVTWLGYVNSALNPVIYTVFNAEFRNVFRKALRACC

[8] = Displacement of [3H][…] from porcine cerebral cortex 5HT1A receptor; assay type: tissue-based, Sus scrofa
Procedure, shortened: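 Porcine cerebral cortex homogenates as receptor source; [³H][…] at 0.2–0.33 nM for 5-HT1A. Protein measured by Lowry against bovine serum albumin. Competition curves fitted by non-linear regression, EC50 converted to Ki via Cheng–Prusoff.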

D(3) dopamine receptor [9] = molecular target: T2, D(3) dopamine receptor; experiment: Activation of wild type human dopamine D3 receptor expressed in HEK293 cells co-expressing GaqG66Di5- incubated for 120 mins by scintillation counting based myo-[3H]inositol phosphate accumulation assay; assay type: functional, cell-based
D(3) dopamine receptor [10] = molecular target: T2, D(3) dopamine receptor; experiment: Activation of wild type human dopamine D3 receptor expressed in HEK293 cells co-expressing GaqG66Di5- incubated for 120 mins by scintillation counting based myo-[3H]inositol phosphate accumulation assay relative to quinpirole; assay type: functional, cell-based
Procedure, shortened: (§4)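 HEK293T cells transiently co-transfected with human D3 (wild type or L89K mutant) plus GαqG66Di5; 24 h later seeded and labelled with myo-[³H]inositol. Next day, compounds in Tris/EDTA/MgCl2/DTT buffer pH 7.4 with 10 mM LiCl for 120 min at 37 °C. Total IP isolated by anion exchange and counted by scintillation; expressed as fold over basal (unstimulated = 1).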

D(3) dopamine receptor [11] = molecular target: D(3) dopamine receptor (Homo sapiens, UniProt P35462, L89K); experiment: Activation of human dopamine D3 receptor L89K mutant expressed in HEK293 cells co-expressing GaqG66Di5- incubated for 120 mins by scintillation counting based myo-[3H]inositol phosphate accumulation assay; assay type: functional, cell-based
[12] = tested on: D(3) dopamine receptor (Homo sapiens), P35462 [L89K]; experiment: Activation of human dopamine D3 receptor L89K mutant expressed in HEK293 cells co-expressing GaqG66Di5- incubated for 120 mins by scintillation counting based myo-[3H]inositol phosphate accumulation assay relative to control; assay type: functional, cell-based; procedure, shortened: as §4
D(3) dopamine receptor (Homo sapiens), P35462 [L89K], sequence (P35462 as listed by the source): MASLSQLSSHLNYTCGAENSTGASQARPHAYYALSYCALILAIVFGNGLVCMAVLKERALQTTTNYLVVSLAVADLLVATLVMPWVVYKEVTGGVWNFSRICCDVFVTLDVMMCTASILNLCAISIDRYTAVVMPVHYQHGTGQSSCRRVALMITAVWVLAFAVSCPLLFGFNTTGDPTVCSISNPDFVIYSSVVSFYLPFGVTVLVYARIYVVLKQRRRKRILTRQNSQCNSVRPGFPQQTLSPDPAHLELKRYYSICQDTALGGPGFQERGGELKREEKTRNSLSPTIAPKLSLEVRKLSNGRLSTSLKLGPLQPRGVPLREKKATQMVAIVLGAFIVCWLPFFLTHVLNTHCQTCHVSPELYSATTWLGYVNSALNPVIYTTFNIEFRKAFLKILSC

T1 sequence (P14416 whole entry): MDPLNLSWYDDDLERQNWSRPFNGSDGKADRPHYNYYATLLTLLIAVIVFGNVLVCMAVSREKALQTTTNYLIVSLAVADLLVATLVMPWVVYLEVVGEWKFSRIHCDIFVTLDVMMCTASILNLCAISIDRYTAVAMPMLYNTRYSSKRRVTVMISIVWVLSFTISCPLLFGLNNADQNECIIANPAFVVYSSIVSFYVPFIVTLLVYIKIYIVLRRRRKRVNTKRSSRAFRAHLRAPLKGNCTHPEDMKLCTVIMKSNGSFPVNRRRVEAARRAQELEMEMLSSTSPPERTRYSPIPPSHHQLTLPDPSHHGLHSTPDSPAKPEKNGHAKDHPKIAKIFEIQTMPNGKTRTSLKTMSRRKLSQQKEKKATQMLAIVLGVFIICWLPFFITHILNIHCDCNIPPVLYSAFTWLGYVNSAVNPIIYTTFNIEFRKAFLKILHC
D(1A) dopamine receptor, sequence (P21728 whole entry): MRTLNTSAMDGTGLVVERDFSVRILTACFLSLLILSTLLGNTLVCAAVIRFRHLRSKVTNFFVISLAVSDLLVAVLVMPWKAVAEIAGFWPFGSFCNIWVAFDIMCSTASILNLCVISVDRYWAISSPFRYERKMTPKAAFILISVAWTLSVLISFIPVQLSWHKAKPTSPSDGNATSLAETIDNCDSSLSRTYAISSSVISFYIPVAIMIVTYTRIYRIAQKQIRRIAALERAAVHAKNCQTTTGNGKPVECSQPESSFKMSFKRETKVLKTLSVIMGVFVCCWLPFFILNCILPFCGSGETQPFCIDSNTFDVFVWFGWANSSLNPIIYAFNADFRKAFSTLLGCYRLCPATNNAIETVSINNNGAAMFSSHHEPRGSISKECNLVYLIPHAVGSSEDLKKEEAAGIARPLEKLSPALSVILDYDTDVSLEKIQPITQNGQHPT
D(1B) dopamine receptor, sequence (P21918 whole entry): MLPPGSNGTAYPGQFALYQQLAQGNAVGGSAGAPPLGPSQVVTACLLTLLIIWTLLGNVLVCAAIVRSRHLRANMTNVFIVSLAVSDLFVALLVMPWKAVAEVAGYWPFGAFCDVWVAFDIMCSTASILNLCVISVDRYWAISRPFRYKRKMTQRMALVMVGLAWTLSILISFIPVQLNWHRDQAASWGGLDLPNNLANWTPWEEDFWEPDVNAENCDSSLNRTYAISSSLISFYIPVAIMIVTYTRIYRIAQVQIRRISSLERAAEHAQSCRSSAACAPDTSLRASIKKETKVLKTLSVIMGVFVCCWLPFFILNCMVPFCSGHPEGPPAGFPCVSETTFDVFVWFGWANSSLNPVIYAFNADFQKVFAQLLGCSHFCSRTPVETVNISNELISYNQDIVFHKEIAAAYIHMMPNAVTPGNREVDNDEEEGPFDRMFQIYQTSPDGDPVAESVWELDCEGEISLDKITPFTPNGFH
D(3) dopamine receptor (Homo sapiens, UniProt P35462, L89K), sequence (P35462 as listed by the source L89K): as the sequence (P35462 as listed by the source) above
5-hydroxytryptamine receptor 2A, sequence (P28223 whole entry): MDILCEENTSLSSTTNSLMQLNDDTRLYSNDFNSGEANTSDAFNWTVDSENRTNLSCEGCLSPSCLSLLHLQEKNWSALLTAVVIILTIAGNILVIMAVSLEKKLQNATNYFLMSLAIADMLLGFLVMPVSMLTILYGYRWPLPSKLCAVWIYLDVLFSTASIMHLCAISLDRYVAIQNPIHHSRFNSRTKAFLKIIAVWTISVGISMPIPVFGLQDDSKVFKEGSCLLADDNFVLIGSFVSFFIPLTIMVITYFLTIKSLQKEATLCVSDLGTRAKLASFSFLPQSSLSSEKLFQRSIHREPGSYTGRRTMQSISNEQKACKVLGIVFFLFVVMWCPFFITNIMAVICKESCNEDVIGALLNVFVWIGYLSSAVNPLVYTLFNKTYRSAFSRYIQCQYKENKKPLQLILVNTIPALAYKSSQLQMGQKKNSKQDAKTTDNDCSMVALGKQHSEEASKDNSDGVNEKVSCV
T2 sequence (P35462 whole entry): as the sequence (P35462 as listed by the source) above, with S9G, K89L counted along it

SMILES | Ki [1] [nM] | Ki [2] [nM] | Ratio Ki (Homo sapiens [3]) | Ratio Ki (Homo sapiens [4]) | Ki (D(1A) dopamine receptor) [nM] | Ki (D(1B) dopamine receptor) [µM] | Ki (D(2) dopamine receptor [5]) [nM] | Ki (D(2) dopamine receptor [6]) [nM] | Ki (D(3) dopamine receptor [7]) [nM] | Ki (D(4) dopamine receptor) [nM] | Ki [8] [nM] | EC50 (D(3) dopamine receptor [9]) [nM] | Efficacy (D(3) dopamine receptor [10]) [%] | EC50 (D(3) dopamine receptor [11]) [nM] | Efficacy [12] [%]
CCCN(CCNC(=O)/N=N/c1cc(F)c(F)c(F)c1)C1Cc2ccccc2C1 | 510 | 900 | 1.3 | 0.84 | 2600 | 3.8 | 110 | 73 | 87 | 10 | 3.3 | – | – | – | –
CCCN(CCNC(=O)/C=C/c1ccc(F)cc1)C1Cc2ccccc2C1 | 210 | 58 | 3.1 | 0.93 | 2200 | 11 | 43 | 13 | 14 | 1.4 | 4.3 | – | – | – | –
CCCN(CCCCNC(=O)/N=N/c1cc(F)c(F)c(F)c1)C1Cc2ccccc2C1 | – | – | 8.2 | 2.4 | – | – | 40 | 12 | 4.9 | 40 | – | 11 | 90 | 114 | 101
CCCN(CCNC(=O)/N=N/c1ccc(F)cc1)C1Cc2ccccc2C1 | – | – | 3.6 | 2.9 | – | – | 5 | 4 | 1.4 | 0.99 | – | – | – | – | –
CCCN(CCCCNC(=O)/N=N/c1ccc(F)cc1)C1Cc2ccccc2C1 | 550 | 170 | 27 | 42 | 3300 | 7 | 23 | 36 | 0.85 | 34 | 5.8 | 2.6 | 84 | 68 | 81
CCCN(CCCCNC(=O)/C=C/c1ccc(F)cc1)C1Cc2ccccc2C1 | 89 | 120 | 61 | 9.4 | 1300 | 2.9 | 19 | 2.9 | 0.31 | 16 | 5 | – | – | – | –
COc1ccccc1N1CCN(CCCCNC(=O)/N=N/c2ccc(F)cc2)CC1 | – | 5.2 | 13 | 11 | – | – | – | 34 | 3 | – | 3.3 | – | – | – | –

More lines, now with the values ahead:

Ki [1] [nM] | Ki [2] [nM] | Ratio Ki (Homo sapiens [3]) | Ratio Ki (Homo sapiens [4]) | Ki (D(1A) dopamine receptor) [nM] | Ki (D(1B) dopamine receptor) [µM] | Ki (D(2) dopamine receptor [5]) [nM] | Ki (D(2) dopamine receptor [6]) [nM] | Ki (D(3) dopamine receptor [7]) [nM] | Ki (D(4) dopamine receptor) [nM] | Ki [8] [nM] | EC50 (D(3) dopamine receptor [9]) [nM] | Efficacy (D(3) dopamine receptor [10]) [%] | EC50 (D(3) dopamine receptor [11]) [nM] | Efficacy [12] [%] | SMILES
– | – | 10 | 16 | – | – | 7.5 | 12 | 0.72 | 36 | – | – | – | – | – | COc1ccccc1N1CCN(CCCCNC(=O)/N=N/c2ccc(F)c(F)c2)CC1
– | – | 13 | 6.5 | – | – | 25 | 13 | 2 | 31 | – | 6.1 | 94 | 79 | 77 | CCCN(CCCCNC(=O)/N=N/c1ccc(F)c(F)c1)C1Cc2ccccc2C1
– | – | 1.4 | 3 | – | – | 3.9 | 8.5 | 2.8 | 2 | – | – | – | – | – | CCCN(CCNC(=O)/N=N/c1ccc(F)c(F)c1)C1Cc2ccccc2C1
– | – | 4.7 | 6.8 | – | – | 6.6 | 9.5 | 1.4 | 47 | – | – | – | – | – | COc1ccccc1N1CCN(CCCCNC(=O)/N=N/c2cc(F)c(F)c(F)c2)CC1
